The target of experiment [1] is T1, Aldo-keto reductase family 1 member C3 (Homo sapiens, UniProt P42330).
T1 sequence (P42330 whole entry): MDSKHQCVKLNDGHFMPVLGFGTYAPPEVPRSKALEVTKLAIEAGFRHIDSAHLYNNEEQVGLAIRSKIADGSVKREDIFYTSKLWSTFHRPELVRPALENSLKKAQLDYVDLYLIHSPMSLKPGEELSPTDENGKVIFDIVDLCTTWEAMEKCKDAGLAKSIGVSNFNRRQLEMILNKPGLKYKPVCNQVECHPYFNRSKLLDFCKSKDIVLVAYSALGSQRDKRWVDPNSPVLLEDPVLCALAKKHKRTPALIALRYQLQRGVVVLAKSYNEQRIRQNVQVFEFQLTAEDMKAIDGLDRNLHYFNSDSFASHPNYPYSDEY
The experiment in a line: Inhibition of human recombinant AKR1C3 assessed as 1-acenaphthenol oxidation by spectrophotometry. A digest of the protocol: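 NADH formation was monitored at 340 nm using initial velocities. IC50 was read graphically from log10[inhibitor] versus % inhibition. Ki was derived by Cheng-Prusoff for competitive inhibition.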

Experiment [2] deals with T2, Aldo-keto reductase family 1 member C3 (Homo sapiens) (UniProt P42330).
T2 sequence (whole entry): T1 sequence (P42330 whole entry)
The experiment in a line: Inhibition of human recombinant AKR1C3 assessed as 1-acenaphthenol oxidation at 400 uM by spectrophotometry.

Experiment [3] has as its target T3, Aldo-keto reductase family 1 member C1 (Homo sapiens) (UniProt Q04828).
T3 sequence (whole entry): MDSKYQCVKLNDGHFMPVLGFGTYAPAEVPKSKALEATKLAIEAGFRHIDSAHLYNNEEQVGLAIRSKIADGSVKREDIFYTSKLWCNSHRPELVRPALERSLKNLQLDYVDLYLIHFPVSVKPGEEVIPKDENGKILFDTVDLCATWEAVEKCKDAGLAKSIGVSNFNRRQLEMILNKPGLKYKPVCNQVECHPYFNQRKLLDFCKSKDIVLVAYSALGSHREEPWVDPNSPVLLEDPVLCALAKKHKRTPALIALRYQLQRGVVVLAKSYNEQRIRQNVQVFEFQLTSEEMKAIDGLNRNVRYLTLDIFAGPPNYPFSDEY
Put plainly: Inhibition of human recombinant AKR1C1 assessed as 1-acenaphthenol oxidation at 400 uM by spectrophotometry. Put shortly:
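Recombinant AKR1C1 (0.3 μM) oxidizing 30 μM 1-acenaphthenol with 2.3 mM NAD+ in 100 mM phosphate pH 9.0, 0.005% triton X-114, 5% DMSO. NADH increase was followed at 340 nm.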

Experiment [4] concerns the target T4, Aldo-keto reductase family 1 member C1 (Homo sapiens, UniProt Q04828).
T4 sequence (Q04828 whole entry): T3 sequence (whole entry)
The experiment in a line: Inhibition of human recombinant AKR1C1 assessed as 1-acenaphthenol oxidation by spectrophotometry.

Experiment [5] deals with T1, Aldo-keto reductase family 1 member C3. The experiment in a line: Competitive inhibition of human recombinant AKR1C3 assessed as S-tetralol oxidation by Cheng-Prusoff equation analysis. A digest of the protocol:
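NADPH formation followed fluorometrically; initial velocities measured in quadruplicate per inhibitor concentration. IC50 fitted as y = range/(1+I/IC50)^s + background, then converted to Ki with the Cheng-Prusoff equation for competitive inhibition.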

The target is the same in experiment [6]. The experiment in a line: Inhibition of human recombinant AKR1C3 assessed as S-tetralol oxidation by micro plate fluorescence reader based assay. A digest of the protocol: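 Fluorometric plate-reader read-out of NADPH formation as initial velocity. Each inhibitor concentration run in quadruplicate. IC50 from fit to y = range/(1+I/IC50)^s + background.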

The target of experiment [7] is T3, Aldo-keto reductase family 1 member C1 (Homo sapiens). Put plainly: Inhibition of human recombinant AKR1C1 assessed as S-tetralol oxidation at 300 uM by micro plate fluorescence reader based assay. A digest of the protocol: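 Buffer was 100 mM K3PO4 pH 7.0 with 200 μM NADP+ and 4% DMSO final. Inhibitor was tested at 300 μM, in quadruplicate. Rates are initial velocities.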

Experiment [8] concerns the target T5, Aldo-keto reductase family 1 member C4 (Homo sapiens) (UniProt P17516).
T5 sequence (whole entry): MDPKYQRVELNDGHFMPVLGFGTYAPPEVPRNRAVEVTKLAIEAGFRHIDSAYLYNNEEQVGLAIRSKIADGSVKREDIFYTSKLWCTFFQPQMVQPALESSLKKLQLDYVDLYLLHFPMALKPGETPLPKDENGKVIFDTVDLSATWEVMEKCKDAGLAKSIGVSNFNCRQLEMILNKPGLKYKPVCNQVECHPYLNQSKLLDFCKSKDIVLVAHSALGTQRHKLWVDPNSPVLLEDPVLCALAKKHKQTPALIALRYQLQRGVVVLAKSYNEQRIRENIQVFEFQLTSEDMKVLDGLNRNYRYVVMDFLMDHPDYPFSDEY
Put plainly: Inhibition of human recombinant AKR1C4 assessed as S-tetralol oxidation at 300 uM by micro plate fluorescence reader based assay. A digest of the protocol:
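NADPH production was measured fluorometrically. Inhibitor was tested at 300 μM, quadruplicate wells. Inhibition was taken from initial velocities.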

We go through 25 compounds from ChEMBL document CHEMBL2169790, “Selective inhibitors of aldo-keto reductases AKR1C1 and AKR1C3 discovered by virtual screening of a fragment library” (J Med Chem, 2012).

SMILES strings stand for the structures.

With `O=C(O)c1cc(-c2cccc(O)c2)nc2ccccc12`, in experiment [1], the Ki turned out to be 54 µM.

Take `O=C(O)CNC=C1C(=O)CC(c2ccccc2)CC1=O` (stereo not drawn): in experiment [2], the inhibition was 18.4%.

As to `NC(=O)c1ccccc1/N=C/c1cccc(O)c1`, the Ki in experiment [1] stood at 36 µM. In addition, the inhibition in experiment [3] is below 10%.

In the case of `NC(=O)c1ccccc1NC(=O)c1ccncc1`, the values for the inhibition in experiment [2] and in experiment [3] were 17.8% and 22.5%, respectively.

Turning to `Cc1cc(Nc2cc(C(=O)O)ccc2C)nc(C)n1`, the Ki in experiment [1] was 144 µM. Besides, in experiment [3], the inhibition turned out to be 39.5%.

On to `CN(c1ccc(C(=O)O)cc1)S(=O)(=O)c1ccccc1`, for which the Ki in experiment [1] is 148 µM.

Take `Cc1cccc(C(=O)Nc2ccccc2C(N)=O)c1`: the inhibition is 10.8% in experiment [2] and below 10% in experiment [3].

As to `O=C(O)CCNS(=O)(=O)c1ccc2ccccc2c1`, in experiment [1], the Ki is 148 µM.

As to `O=C(O)CCNc1cc2ccccc2cc1C(=O)O`, the Ki in experiment [1] is 44 µM.

As for `CC(=O)Nc1ccc(C(C#N)c2ccccc2)cc1` (stereo not drawn), the Ki in experiment [1] was determined as 87 µM.

As for `Cc1oc(C(N)=O)cc1COc1ccccc1C(N)=O`, the Ki in experiment [4] is 122 µM. Further, in experiment [2], the inhibition worked out at 53.4%.

On to `O=CN1CCN(C(=O)c2ccc3ccccc3c2)CC1`, for which the Ki in experiment [4] amounted to 64 µM. The inhibition in experiment [2] worked out at 46.7%.

For the compound `Cc1cc(C(=O)Nc2ccc(O)c(C(=O)O)c2)oc1C`, the Ki in experiment [1] is 82 µM. The inhibition in experiment [3] was below 10%.

Take `O=C(O)c1cccc(NCC(=O)c2ccccc2)c1`: the Ki in experiment [1] amounted to 72 µM. Further, the inhibition in experiment [3] came out at 44.8%.

Regarding `O=C1CCC2(c3ccccc3)Nc3ccccc3N12` (stereo not drawn), the figures for the Ki in experiment [1] and in experiment [5] were 32 µM and 2730 nM, respectively. Moreover, the IC50 in experiment [6] was 5460 nM. The inhibition in experiment [3] came to 43.5%.

Regarding `Cc1ccc(S(=O)(=O)Nc2cccc(C(=O)O)c2)cc1`, in experiment [1], the Ki is 111 µM. Besides, in experiment [3], the inhibition was determined as 43.1%.

Take `O=C(O)c1ccc(CNCc2ccccn2)cc1`: the inhibition in experiment [2] is 51.2%; in experiment [3], below 10%.

In the case of `O=C(CSc1ncnc2[nH]cnc12)Nc1ccccn1`, the Ki in experiment [4] stood at 69 µM. Further, the inhibition in experiment [2] was found to be 44.3%.

For the compound `Cc1ccc(NC(=O)c2cccnc2)c(C(=O)O)c1`, the figures for the inhibition in experiment [2] and in experiment [3] were 33.1% and 47.4%, respectively.

Take `O=C(O)c1cc(NC(=O)c2ccccc2F)ccc1O`: the inhibition in experiment [2] was determined as 48.8%; in experiment [3], 30.1%.

As for `O=C(CC1SC(=O)NC1=O)Nc1ccccc1O` (stereo not drawn), the values for the Ki in experiment [1] and in experiment [5] were 2 µM and 107 nM, respectively. Moreover, the IC50 in experiment [6] came out at 213 nM. The inhibition in experiment [7] is 37%; in experiment [8], 35%; in experiment [3], below 10%.

On to `O=C1COc2ccc(C(=O)c3ccccc3)cc2CN1`, for which the Ki in experiment [1] is 76 µM.

On to `Cc1ccn(Cc2cc(C(=O)O)c3ccccc3n2)n1`, for which, in experiment [1], the Ki was determined as 117 µM.

In the case of `O=C(O)c1cccc(Nc2nc3ccccc3[nH]2)c1`, the inhibition constant Ki in experiment [1] came to 142 µM. Further, in experiment [3], the inhibition was below 10%.

As to `O=C(NCc1cc(=O)[nH]cn1)c1cc2ccccn2n1`, the inhibition constant Ki in experiment [1] stood at 118 µM. For the same compound, in experiment [3], the inhibition is below 10%.
